Screening data as filed in PubChem BioAssay.
Rows were chosen to be rich in hits. Some 2% of all compounds tested hit in one or more screens of this group.
Runt-CBFb FRET = inhibitors of RUNX1 Runt–CBFb binding, primary screen, biochemical, FRET, Cerulean-Runt, Venus-CBFb, uHTS; 220,000 compounds, 0.46% hits; Cerulean-Runt/Venus-CBFb FRET ratio 530/480, 1 h; inhibition, % at 20 µM; Runt-related transcription factor 1 (Homo sapiens) + Core-binding factor subunit beta …;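 active means inhibition over about 50% at 20 µM in the single-dose screen, limit read from the data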;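 further: 0% = DMSO wells and 100% = excess unlabeled CBFb competitor control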
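Doses: 20 µM compound in 1% DMSO | Material: Cerulean-labeled Runt domain protein | Amount: Each fluorescent fusion protein 100 nM | Schedule: Two 1 h room-temperature incubations shielded from light | Measured by: FRET fluorescence | Evaluation: Loss of energy transfer signal | Controls: Unlabeled CBFb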
EBV gp42 block = Epstein-Barr virus gp42 inhibitors, primary screen, biochemical, uHTS, fluorescence polarization | Glycoprotein 42 (Epstein-Barr virus (strain AG876)), Q1HVG2 | Fluorescence polarization binding assay, mP read-out | inhibition, % (tested at 21.74 µM) | 220,000 compounds, 0.42% hits
Target sequence (Q1HVG2 whole entry, looked up): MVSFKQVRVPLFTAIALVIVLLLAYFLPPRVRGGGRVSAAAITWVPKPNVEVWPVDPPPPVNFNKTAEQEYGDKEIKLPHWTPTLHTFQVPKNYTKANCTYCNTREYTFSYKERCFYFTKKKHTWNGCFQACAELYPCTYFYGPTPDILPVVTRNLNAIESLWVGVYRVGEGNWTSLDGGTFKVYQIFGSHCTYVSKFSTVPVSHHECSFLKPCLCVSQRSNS
RanGTP-Impb inh = inhibitors of RanGTP-importin-beta interaction, primary screen, biochemical, FRET, CFP-Ran, YFP-importin-beta, homogeneous; Ran GTPase (GTP-bound) - importin-beta complex; cell-free CFP-Ran/YFP-importin-beta FRET ratio; inhibition, % (test concentration not listed); 300,000 compounds, 1.1% hits; AID 2216, 2009;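 active means more than half of the replicate wells show a fall in the fluorescence ratio signal beyond about 16%, limit read from the data, passing the limit was not always enough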;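 further: 0% = DMSO wells and 100% = Ran loaded with GDP instead of GTP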
MEX-5 binding = MEX-5 zinc finger RNA-binding disruptors – biochemical, C. elegans, fluorescence polarization, MLPCN library, primary screen | Zinc finger protein mex-5 (Caenorhabditis elegans), Q9XUB2 | MEX-5/FITC-TCR2 RNA binding; stronger effect = lower value | activity score (negative = inhibition of binding), % at 10 µM | 300,000 compounds, 0.38% hits;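 active means inhibition past about -25% in most replicates, and total fluorescence under double the plate's negative control median, limit read from the data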;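 further: 0% = DMSO and -100% = 5 µM competing unlabeled TCR2 RNA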
Runt-SMMHC FRET = inhibitors of RUNX1 Runt–CBFb-SMMHC binding, primary screen, biochemical, FRET, Cerulean-Runt, Venus-CBFb-SMMHC, uHTS; Runt-related transcription factor 1 (Homo sapiens) + Core-binding factor subunit beta …; Cerulean-Runt/Venus-CBFb-SMMHC FRET ratio 530/480, 1 h; inhibition, % at 20 µM; 220,000 compounds, 0.74% hits; AID 1434, 2008;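 active means mean inhibition across duplicate retests at 20 µM reaching about 50%, limit read from the data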;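 further: 0% = DMSO wells and 100% = wells with excess untagged CBFb-SMMHC; inhibitors lower the FRET ratio by blocking Runt binding to CBFb-SMMHC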
PKD1 kinase inh = inhibitors of human PKD1 kinase, biochemical, fluorescence polarization; Serine/threonine-protein kinase D1 (Homo sapiens), Q15139; inhibition, % (no concentration beside the values); AID 797, 2007; 200,000 compounds, 0.056% hits; PKD1 kinase fluorescence polarization assay
The depositor's hits bear a star; ? = inconclusive; . = not tested or not shown. Unless noted, no stated cut-off is given here; in the data, active means inhibition above about 50%; inactive means the rest.

SMILES | Runt-CBFb FRET | EBV gp42 block | RanGTP-Impb inh | MEX-5 binding | Runt-SMMHC FRET | PKD1 kinase inh
Cc1[nH][nH]c(=O)c1C(c1ccc(O)c(Br)c1)c1c(C)[nH][nH]c1=O | . | . | 6 | -14 | . | .
CC(C)OCCCn1c(-c2ccco2)nc2nc3ccccc3nc21 | 34 | -12 | ? | . | . | -6
CCc1ccc(-c2cc(C(F)(F)F)n3nc(C(=O)Nc4c(C)nn(Cc5ccccc5Cl)c4C)cc3n2)s1 | -23 | -2 | ? | 0 | 29 | 2
CC1CCN(Cc2cc(=O)oc3cc4c(cc23)CCCC4)CC1 | -2 | -7 | ? | 1 | 0 | .
COc1cc(SSc2cc(OC)cc([N+](=O)[O-])c2N)c(N)c([N+](=O)[O-])c1 | 41 | -28 | -12 | 0 | 64* | .
Nc1cccc2c1C(=O)N(CCOc1ccc(F)cc1)C2=O | . | . | 26* | -4 | . | .
COc1ccc(NC(=S)NNc2ccc(S(=O)(=O)Nc3ccccc3C(=O)O)cc2[N+](=O)[O-])cc1 | 16 | -5 | -5 | -87* | 15 | .
Cc1cccc(-c2cccc(NC(=O)C3CCCN(C(=O)c4csc(C)n4)C3)c2)c1 (stereo not drawn) | . | . | 2 | -1 | . | .
CSc1cccc(NC(=O)CC2Oc3ccccc3NC2=O)c1 (stereo not drawn) | . | . | -5 | 1 | . | .
N#Cc1c(SCC(N)=O)nc2c(c1-c1ccc(O)cc1)CCCC2 | 0 | 111* | -1 | 1 | -9 | 1
COc1ccc(/C=N/Nc2ncnc3c2[nH]c2ccc(C)cc23)c(OC)c1OC | -5 | 1 | 3 | 1 | 2 | .
COc1ccc(N/C=C/C(=O)c2ccc3c(c2)OCO3)cc1OC | -28 | -7 | 4 | -34* | -52 | -5
CCOC(=O)CN1C(=O)N(CC(=O)OCC)C(c2ccccc2)(c2ccccc2)C1=O | . | . | 0 | -1 | . | .
Cc1ccc(C)c(NC(=O)CN(C)S(=O)(=O)c2cccc3cccnc23)c1 | -1 | 1 | 1 | 0 | -1 | .
Nc1c(N)c2ccccc2oc1=O | 2 | -24 | 20* | 4 | -12 | -1
Cc1ccc(C)c(N=Cc2cc3c(cc2[N+](=O)[O-])OCO3)c1 | 7 | -23 | 3 | 0 | 11 | 0
O=C1c2cc(F)ccc2-n2c1nc1ccccc1c2=O | . | . | -1 | -33* | . | .
CC(=O)c1ccc(N2C(=O)C3C(C2=O)C(C(=O)c2ccc(Cl)cc2)N2CCCC32)cc1 (stereo not drawn) | -1 | 89* | . | . | -34 | -1
O=C1C(=O)N(CCN2CCOCC2)C(c2ccccn2)/C1=C(/O)c1ccccc1 (stereo not drawn) | 8 | -3 | 24* | 1 | 6 | -2
CCC1Sc2ccc(S(=O)(=O)CCC(=O)Nc3c(Cl)cc(OC)cc3OC)cc2NC1=O (stereo not drawn) | . | . | 1 | -3 | . | .
O=C(NN1C(=O)c2ccccc2NC1c1ccccn1)c1ccc(Br)cc1 (stereo not drawn) | 1 | -19 | 2 | -30* | 2 | 3
Cc1cccn2c(=O)c3cc(C(=O)NC4CCCCCC4)sc3nc12 | . | . | 19* | 0 | . | .
COc1ccc(S(=O)(=O)N2CCCCC2)cc1NC(=O)CSc1ncnc2ccccc12 | -7 | -42 | 5 | 2 | -1 | -14
CCn1c(=N)c(C(N)=O)cc2c(=O)n3cccc(C)c3nc21 | . | . | . | . | . | -1
N#C/C(C(=O)Oc1ccccc1)=C1\C=Cc2ccccc2N1 | 34 | -5 | 54* | -7 | 18 | -7
CC(C)N1CCc2c(sc(NC(=O)CN3C(=O)c4ccccc4C3=O)c2C(N)=O)C1 | 98* | -3 | 142* | -9 | 129* | -2
CSc1ccccc1NC(=O)c1cc2c(=O)n3ccccc3nc2s1 | . | . | 71* | -3 | . | .
